A short description of data set [1]: 5-YHEDA immunohistochemical staining of brain slices after cardiac injection. Type of data set: in vivo, mouse. Particulars: mice, intracardiac injection. In a few lines: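 Fixed brain slices were blocked in 0.1% BSA/PBS (w/v) for 1 h, then given anti-peptide mouse serum at 4°C overnight. The serum was raised in normal mice injected weekly with peptide plus incomplete Freund adjuvant (s.c. or i.p.) for 2 months. After washing, slices took HRP goat anti-mouse IgG for 2 h, then DAB development.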

The test system of another data set is SH-sy5y cells. Briefly: SH-sy5y cells in iron-rich medium: hydroxyl radical, iron and cell survival. The settings on record: 1.5 μM peptide; SEM and flow cytometry. In kind it is cell-based, human. On the technique in general: In flow cytometry, cells or beads pass a laser one at a time.
The nature of data set [2]: Isothermal titration calorimetry of FeCl3 with 5-YHEDA. The settings on record: ITC, 200 μM 5-YHEDA, 1000 μM FeCl3, one-site binding model. In general terms: ITC needs no label: the signal is the heat of the interaction.
For data set [3], the system named is SN mice. As to the kind of experiment: TUNEL assay of neuronal necrosis in brain. Type of data set: in vivo, Kunming mouse. Particulars: intracardiac weekly, versus untreated SN mice. The procedure, abridged: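 Senescent 25-month-old Kunming mice were picked by water maze, TUNEL and blood assays and given 200 μL of 20 μM peptide intracardially each time. Frozen brain sections sat 1 h in Na-HEPES, then 10 mM H2O2 and […]. After PBS wash and 0.1% Triton X-100, TUNEL mix ran 1 h at 37°C in the dark; some sections were DAB-stained. Bright/brown spots were scored necrotic.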

Data set [4] deals with SN mice. Type of data set: in vivo, Kunming mouse. Particulars: 200 μL of 20 μM intracardiac weekly, versus untreated SN mice.
The nature of data set [5]: Solubility of the oligomer. In kind it is physicochemical. Particulars: dissolved in distilled water at 1 mg/mL.

As for YHEDAYHEDAYHEDAYHEDAYHEDA [5-YHEDA], the “entry into brain (anti-5-YHEDA immunohistochemical staining of brain slices)” value in data set [1] is listed as “no staining was observed”. Further, the “survival of SH-sy5y cells in iron-rich medium” value in the data set on SH-sy5y cells is given as “many of the SH-sy5y cells cultured in iron-rich medium survived”. For the same substance, in data set [2], the “Gibbs energy lost after FeCl3 titration (ΔG)” value is 8973 kcal/mol. Also, the “neuronal necrosis in the SN brain (TUNEL)” value in the data set on SN mice [3] was “did not prevent neuronal damage”. Moreover, in the data set with SN mice [4], the “iron and radical levels in the brain (Fig. 5I)” value is “nearly the same as those in the untreated SN mice”. Further, the solubility result in data set [5] is reported as “soluble”.

(Values after paper PMC6944740 (Alzheimer's & Dementia : Translational Research & Clinical …, 2019).)
